Reference: ChEMBL document CHEMBL4052818, “Design, Synthesis, and Biological Assessment of Biased Allosteric Modulation of the Urotensin II Receptor Using Achiral 1,3,4-Benzotriazepin-2-one Turn Mimics” (J Med Chem, 2017)
Activity calls are given as the source filed them. No cut-off for these calls is given here.

Legend:
[1] = biological target: T1, Urotensin-2 receptor (Rattus norvegicus) (UniProt P49684); assay: Allosteric modulation of urotensin-2 receptor in Sprague-Dawley rat thoracic aorta assessed as change in human urotensin-2-mediated aortic ring contraction by measuring urotensin-2 Emax at 10^-5M preincubated for 15 mins followed by urotensin-2 addition relative to KCl (reference value: 103 +/- 2%)
T1 sequence (whole entry): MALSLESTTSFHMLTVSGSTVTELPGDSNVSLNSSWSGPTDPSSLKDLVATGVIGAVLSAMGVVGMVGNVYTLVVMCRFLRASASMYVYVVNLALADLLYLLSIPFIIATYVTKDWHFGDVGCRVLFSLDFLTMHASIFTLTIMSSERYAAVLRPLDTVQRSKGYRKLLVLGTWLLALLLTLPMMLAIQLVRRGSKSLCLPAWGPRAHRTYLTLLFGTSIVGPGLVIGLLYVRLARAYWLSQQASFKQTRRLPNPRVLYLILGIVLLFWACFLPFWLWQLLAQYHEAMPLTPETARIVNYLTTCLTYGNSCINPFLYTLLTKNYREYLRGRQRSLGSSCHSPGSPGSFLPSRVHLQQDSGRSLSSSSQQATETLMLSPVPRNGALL

[2] = biological target: T1, Urotensin-2 receptor (Rattus norvegicus); assay: Allosteric modulation of urotensin-2 receptor in Sprague-Dawley rat thoracic aorta assessed as change in URP-mediated aortic ring contraction by measuring URP Emax at 10^-5M preincubated for 15 mins followed by URP addition relative to KCl (reference value: 118 +/- 2%)
[3] = biological target: T1, Urotensin-2 receptor (Rattus norvegicus); assay: Agonist activity at urotensin-2 receptor in Sprague-Dawley rat thoracic aorta assessed as induction of aortic ring contraction at 10^-5 M incubated for 15 mins
Procedure, shortened: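 Endothelium-denuded 4 mm thoracic aortic rings from adult male rats (250–300 g) were held in organ baths of oxygenated Krebs–Henseleit. A 40 mM KCl contraction served as the initial control. Each analogue was added alone at 10−5 M, and the contraction was expressed as % of the KCl response.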

[4] = biological target: T2, Urotensin-2 receptor (Homo sapiens) (UniProt Q9UKP6); assay: Agonist activity at human urotensin-2 receptor expressed in HEK293 cells assessed as Gq activation at 10^-5 M […] by BRET assay; format: cell-based
T2 sequence (whole entry): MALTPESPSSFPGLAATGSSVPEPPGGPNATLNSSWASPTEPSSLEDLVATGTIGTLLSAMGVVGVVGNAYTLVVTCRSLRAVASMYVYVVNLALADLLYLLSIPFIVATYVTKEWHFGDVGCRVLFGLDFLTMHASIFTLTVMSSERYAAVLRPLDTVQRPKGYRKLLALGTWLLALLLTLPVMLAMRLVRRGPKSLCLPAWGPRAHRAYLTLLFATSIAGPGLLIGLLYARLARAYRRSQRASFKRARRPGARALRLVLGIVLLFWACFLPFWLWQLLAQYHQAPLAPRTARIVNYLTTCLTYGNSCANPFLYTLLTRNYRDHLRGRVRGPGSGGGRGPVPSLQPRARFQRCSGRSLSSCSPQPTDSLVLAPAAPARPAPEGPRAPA
Procedure, shortened: (§1)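 HEK293-UT cells were transfected with a polycistronic BRET biosensor, 2.5 μg for Gq or 0.5 μg for G12, and grown about 40 h. They were then held 2 h in PBS with 0.1% glucose. The analogue (10−5 M) was added alone with coelenterazine 400A. The GFP10/RlucII ratio (515/410 nm) was read over 5 min and normalized to hUII or URP at 10−5 M.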

[5] = biological target: T2, Urotensin-2 receptor (Homo sapiens); assay: Agonist activity at human urotensin-2 receptor expressed in HEK293 cells assessed as G12 activation at 10^-5 M […] by BRET assay; format: cell-based; procedure, shortened: as §1
[6] = biological target: T2, Urotensin-2 receptor (Homo sapiens); assay: Allosteric modulation of human urotensin-2 receptor expressed in HEK293 cells assessed as change in human urotensin-2-induced Gq activation by measuring urotensin-2 Emax at 10^-5 M preincubated for 30 mins followed by urotensin-2 addition by BRET assay (reference value: 100 +/- 3%); format: cell-based
[7] = biological target: T2, Urotensin-2 receptor (Homo sapiens); assay: Allosteric modulation of human urotensin-2 receptor expressed in HEK293 cells assessed as change in URP-induced Gq activation by measuring URP Emax at 10^-5 M preincubated for 30 mins followed by URP addition by BRET assay (reference value: 100 +/- 3%); format: cell-based
[8] = biological target: T2, Urotensin-2 receptor (Homo sapiens); assay: Allosteric modulation of human urotensin-2 receptor expressed in HEK293 cells assessed as change in human urotensin-2-induced G12 activation by measuring urotensin-2 Emax at 10^-5 M preincubated for 30 mins followed by urotensin-2 addition by BRET assay (reference value: 100 +/- 6%); format: cell-based
[9] = biological target: T2, Urotensin-2 receptor (Homo sapiens); assay: Allosteric modulation of human urotensin-2 receptor expressed in HEK293 cells assessed as change in URP-induced G12 activation by measuring URP Emax at 10^-5 M preincubated for 30 mins followed by URP addition by BRET assay (reference value: 100 +/- 7%); format: cell-based
[10] = biological target: T1, Urotensin-2 receptor (Rattus norvegicus); assay: Allosteric modulation of urotensin-2 receptor in Sprague-Dawley rat thoracic aorta assessed as change in human urotensin-2-mediated aortic ring contraction by measuring urotensin-2 Emax at 1 uM preincubated for 15 mins followed by urotensin-2 addition relative to KCl (reference value: 103 +/- 2%)
[11] = biological target: T1, Urotensin-2 receptor (Rattus norvegicus); assay: Allosteric modulation of urotensin-2 receptor in Sprague-Dawley rat thoracic aorta assessed as change in URP-mediated aortic ring contraction by measuring URP Emax at 1 uM preincubated for 15 mins followed by URP addition relative to KCl (reference value: 118 +/- 2%)

Row | SMILES | Emax [1] | Emax [2] | Activity [3] | Activity [4] | Activity [5] | Emax [6] | Emax [7] | Emax [8] | Emax [9] | Emax [10] | Emax [11]
1 | COc1ccc(CCC2=NN(CCCCN)C(=O)N(Cc3ccc(-c4ccccc4)cc3)c3ccccc32)cc1 | 82% | 84% | < 8% | – | – | – | – | – | – | – | –
2 | COc1ccc(CCC2=NN(CCCN)C(=O)N(Cc3ccc(-c4ccccc4)cc3)c3ccccc32)cc1 | 59% | 47% | < 8% | – | – | – | – | – | – | – | –
3 | NCCCN1N=C(CCc2nc3ccccc3s2)c2ccccc2N(Cc2ccc(-c3ccccc3)cc2)C1=O | 75% | 99% | < 8% | – | – | – | – | – | – | – | –
4 | NCCCN1N=C(CCc2nc3ccccc3s2)c2ccccc2N(Cc2cccc3ccccc23)C1=O | 100% | 101% | < 8% | – | – | – | – | – | – | – | –
5 | NCCCN1N=C(/C=C/c2ccc(O)cc2)c2ccccc2N(Cc2ccc3ccccc3c2)C1=O | 59% | 111% | < 8% | – | – | – | – | – | – | – | –
6 | NCCCCN1N=C(/C=C/c2ccc(O)cc2)c2ccccc2N(Cc2ccc(-c3ccccc3)cc2)C1=O | 48% | 118% | < 8% | inactive | inactive | 92% | 92% | 103% | 72% | – | –
7 | NCCCCN1N=C(/C=C/c2ccc(O)cc2)c2ccccc2N(Cc2ccc3ccccc3c2)C1=O | 55% | 114% | < 8% | – | – | – | – | – | – | – | –
8 | NCCCCN1N=C(CCc2nc3ccccc3s2)c2ccccc2N(Cc2cccc3ccccc23)C1=O | 100% | 124% | < 8% | – | – | – | – | – | – | – | –
9 | COc1ccc(/C=C/C2=NN(CCCN)C(=O)N(Cc3ccc4ccccc4c3)c3ccccc32)cc1 | 76% | 120% | < 8% | – | – | – | – | – | – | – | –
10 | NCCCCN1N=C(CCc2nc3ccccc3s2)c2ccccc2N(Cc2ccc(-c3ccccc3)cc2)C1=O | 68% | 112% | < 8% | – | – | – | – | – | – | – | –
11 | CNCCCCN1N=C(CCc2nc3ccccc3s2)c2ccccc2N(Cc2ccc(-c3ccccc3)cc2)C1=O | 90% | 91% | < 8% | – | – | – | – | – | – | – | –
12 | NCCCCN1N=C(CCc2nc3ccccc3s2)c2ccccc2N(Cc2ccc3ccccc3c2)C1=O | 73% | 111% | < 8% | – | – | – | – | – | – | – | –
13 | NCCCCN1N=C(CCc2ccc(O)cc2)c2ccccc2N(Cc2ccc(-c3ccccc3)cc2)C1=O | 118% | 86% | < 8% | – | – | – | – | – | – | – | –
14 | NCCCN1N=C(CCc2nc3ccccc3s2)c2ccccc2N(Cc2ccc3ccccc3c2)C1=O | 45% | 117% | < 8% | inactive | inactive | 87% | 82% | 96% | 115% | – | –
15 | CC(C)[C@H](NC(=O)[C@@H]1CSSC[C@H](NC(=O)[C@H](C)N)C(=O)N[C@@H](Cc2ccccc2)C(=O)N[C@@H](Cc2ccc(-c3ccccc3)cc2)C(=O)N[C@@H](CCCCN)C(=O)N[C@@H](Cc2ccc(O)cc2)C(=O)N1)C(=O)O | – | – | – | – | – | – | – | – | – | 61% | 102%
16 | COc1ccc(/C=C/C2=NN(CCCN)C(=O)N(Cc3ccc(-c4ccccc4)cc3)c3ccccc32)cc1 | 106% | 194% | < 8% | – | – | – | – | – | – | – | –
17 | NCCCN1N=C(/C=C/c2ccc(O)cc2)c2ccccc2N(Cc2ccc(-c3ccccc3)cc2)C1=O | 51% | 115% | < 8% | – | – | – | – | – | – | – | –
18 | NCCCCN1N=C(CCc2ccc(O)cc2)c2ccccc2N(Cc2ccc3ccccc3c2)C1=O | 98% | 75% | < 8% | inactive | inactive | 83% | 78% | 98% | 90% | – | –
19 | CNCCCN1N=C(CCc2nc3ccccc3s2)c2ccccc2N(Cc2ccc(-c3ccccc3)cc2)C1=O | 76% | 110% | < 8% | – | – | – | – | – | – | – | –
20 | COc1ccc(/C=C/C2=NN(CCCCN)C(=O)N(Cc3ccc(-c4ccccc4)cc3)c3ccccc32)cc1 | 83% | 284% | < 8% | inactive | inactive | 80% | 83% | 96% | 106% | – | –
21 | CNCCCCN1N=C(CCc2nc3ccccc3s2)c2ccccc2N(Cc2cccc3ccccc23)C1=O | 99% | 99% | < 8% | – | – | – | – | – | – | – | –
22 | NCCCN1N=C(CCc2ccc(O)cc2)c2ccccc2N(Cc2ccc(-c3ccccc3)cc2)C1=O | 95% | 90% | < 8% | – | – | – | – | – | – | – | –
23 | COc1ccc(CCC2=NN(CCCCN)C(=O)N(Cc3ccc4ccccc4c3)c3ccccc32)cc1 | 55% | 72% | < 8% | – | – | – | – | – | – | – | –
24 | CNCCCCN1N=C(CCc2nc3ccccc3s2)c2ccccc2N(Cc2ccc3ccccc3c2)C1=O | 87% | 114% | < 8% | – | – | – | – | – | – | – | –
25 | COc1ccc(CCC2=NN(CCCN)C(=O)N(Cc3ccc4ccccc4c3)c3ccccc32)cc1 | 55% | 41% | < 8% | – | – | – | – | – | – | – | –
26 | COc1ccc(/C=C/C2=NN(CCCCN)C(=O)N(Cc3ccc4ccccc4c3)c3ccccc32)cc1 | 108% | 110% | < 8% | – | – | – | – | – | – | – | –
27 | NCCCN1N=C(CCc2ccc(O)cc2)c2ccccc2N(Cc2ccc3ccccc3c2)C1=O | 107% | 96% | < 8% | – | – | – | – | – | – | – | –
